The text below walks through data of article PMC12394898 (Chemical Science, 2025).

Read-outs that look alike come from different tables or passages of the source.

In series [1] the test system is HT-29. Put plainly: Cytotoxic activity, crystal violet staining. Format: cell-based, human. The following applies: read-out: IC50 HT-29, HT-29 cells, 72 hours incubation.
A short description of the next series: Stability in water. Format: physicochemical. The conditions noted are these: 4 mg in DMSO-d6 (0.4 mL) diluted with D2O to 0.5 mL, 48 hours.
Series [2] addresses T1, recombinant human TrxR (TrxR1) (Homo sapiens, UniProt Q16881).
T1 sequence (Q16881 1-499 isoform Q16881-5): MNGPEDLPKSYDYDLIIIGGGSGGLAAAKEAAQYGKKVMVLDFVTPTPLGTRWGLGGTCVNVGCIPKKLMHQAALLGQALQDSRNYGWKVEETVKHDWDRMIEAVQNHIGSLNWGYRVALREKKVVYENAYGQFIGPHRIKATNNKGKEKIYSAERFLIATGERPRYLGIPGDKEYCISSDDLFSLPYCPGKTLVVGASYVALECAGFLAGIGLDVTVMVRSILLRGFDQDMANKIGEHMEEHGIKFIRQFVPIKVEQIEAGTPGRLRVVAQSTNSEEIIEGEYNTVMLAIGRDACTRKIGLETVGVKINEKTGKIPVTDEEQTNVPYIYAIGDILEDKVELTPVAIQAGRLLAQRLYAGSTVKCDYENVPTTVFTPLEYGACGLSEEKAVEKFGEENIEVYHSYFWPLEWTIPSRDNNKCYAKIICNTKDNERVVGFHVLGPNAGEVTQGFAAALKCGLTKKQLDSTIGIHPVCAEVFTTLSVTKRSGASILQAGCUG
Put plainly: Thioredoxin reductase inhibition assay. Format: biochemical.

In a further series the test system is A-549. Description: Cytotoxic activity, crystal violet staining. It is filed as cell-based, human. The following applies: read-out: IC50 A-549, A-549 cells, 72 hours incubation.
For another series, the system named is MCF-7. Description: Cytotoxic activity, crystal violet staining. Format: cell-based, human. The following applies: read-out: IC50 MCF-7, MCF-7 cells, 96 hours incubation.
Series [3] relates to A2780. The following applies: read-out: average IC50 in A2780 ovarian cancer cells; literature value; cited from earlier work.
For series [4], the system named is organoids from HGSOC tissues (HGSOC-PDTO1-4). Description: Patient-Derived Organoid cytotoxicity assay. It is filed as cell-based, human. The gist of the method: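 Patient-derived high-grade serous ovarian cancer tumor organoids (3D model) came from the C.R.O. biobank. Carboplatin, the standard treatment, served as positive control. Dose-response IC50 values were obtained per organoid line.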

Series [5] concerns A2780. Put plainly: Cytotoxicity on ovarian cancer cell line. Format: cell-based, human. The following applies: read-out: IC50 A2780.
Series [6] relates to organoids from colon cancer tissues (CRC-PDTO1-4). Description: Patient-Derived Organoid cytotoxicity assay. It is filed as cell-based, human. In a few lines:
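Patient-derived colorectal cancer tumor organoids (3D model) came from the C.R.O. biobank. Oxaliplatin, the standard treatment, served as positive control. Dose-response IC50 values were obtained per organoid line.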

The test system of series [7] is HT-29. The following applies: read-out: average IC50 in HT-29 colon cancer cells; literature value; cited from earlier work.
[8] abbreviates: read-out: IC50 HGSOC-PDTO1, organoid HGSOC-PDTO1, 96 hours of treatment.
The mark [9] stands for this setting: read-out: IC50 HGSOC-PDTO2, organoid HGSOC-PDTO2, 96 hours of treatment.
The mark [10] stands for this setting: read-out: IC50 HGSOC-PDTO3, organoid HGSOC-PDTO3, 96 hours of treatment.
Where [11] appears, read: read-out: IC50 HGSOC-PDTO4, organoid HGSOC-PDTO4, 96 hours of treatment.
The mark [12] stands for this setting: read-out: IC50 CRC-PDTO1, organoid CRC-PDTO1, 96 hours of treatment.
Setting [13] is: read-out: IC50 CRC-PDTO2, organoid CRC-PDTO2, 96 hours of treatment.
Setting [14] is: read-out: IC50 CRC-PDTO3, organoid CRC-PDTO3, 96 hours of treatment.
[15] abbreviates: read-out: IC50 CRC-PDTO4, organoid CRC-PDTO4, 96 hours of treatment.
Setting [16] is: 50 μM for 96 hours, compared to non-treated controls.

One may read the IC50 as the concentration needed to halve the response being measured. As to `CC(C)c1cccc(C(C)C)c1-n1ccn(-c2c(C(C)C)cccc2C(C)C)[c]1=[Au][Se]c1ccccc1` [1a, [Au(IPr)Se(C6H5)]], the figures for the IC50 in the series on HT-29 [1], in the series with A-549 and with MCF-7 were 3.1 ± 0.5 µM, 4.5 ± 0.9 µM and 3.6 ± 0.5 µM, respectively. For the same compound, the stability in water entry in “Stability in water” was “No change”. Moreover, the “inhibition of the enzyme (TrxR1)” value in [2] (highest applied dosage of 100 μM) was “did not show any inhibition”.

Regarding `CC(C)c1cccc(C(C)C)c1N1CCN(c2c(C(C)C)cccc2C(C)C)[C]1=[Au][Se]c1ccccc1` [1b, [Au(SIPr)Se(C6H5)]], the IC50 in the series with HT-29 [1], with A-549 and in the series with MCF-7 was above 100 µM throughout.

Take `Cc1cc(C(c2ccccc2)c2ccccc2)c(-n2ccn(-c3c(C(c4ccccc4)c4ccccc4)cc(C)cc3C(c3ccccc3)c3ccccc3)[c]2=[Au][Se]c2ccccc2)c(C(c2ccccc2)c2ccccc2)c1` [1c, [Au(IPr*)Se(C6H5)]]: the IC50 in the series with HT-29 [1], in the series on A-549 and in the series with MCF-7 was above 100 µM each time.

Consider `Cc1c(C)n(-c2c(C(C)C)cccc2C(C)C)[c](=[Au][Se]c2ccccc2)n1-c1c(C(C)C)cccc1C(C)C` [1d, [Au(IPr^Me)Se(C6H5)]], for which the IC50 in the series with HT-29 [1] was above 100 µM; in the series with A-549, above 100 µM; in the series with MCF-7, 6.1 ± 0.3 µM.

Regarding `Cc1cc(C)c(N2CCN(c3c(C)cc(C)cc3C)[C]2=[Au][Se]c2ccccc2)c(C)c1` [1k, [Au(SIMes)Se(C6H5)]], the IC50 in the series on HT-29 [1] worked out at 9.9 ± 0.3 µM; in the series on A-549 it was 6.3 ± 0.6 µM; in the series with MCF-7 it was 4.4 ± 0.1 µM.

On to `CCC(CC)c1cccc(C(CC)CC)c1-n1ccn(-c2c(C(CC)CC)cccc2C(CC)CC)[c]1=[Au][Se]c1ccccc1` [1l, [Au(IPent)Se(C6H5)]], for which the IC50 in the series with HT-29 [1], in the series with A-549 and in the series with MCF-7 was above 100 µM in each case.

In the case of `CC(C)c1cccc(C(C)C)c1-n1ccn(-c2c(C(C)C)cccc2C(C)C)[c]1=[Cu][Se]c1ccccc1` [1p, [Cu(IPr)Se(C6H5)]], the IC50 in the series with HT-29 [1] turned out to be 1 ± 0.3 µM; in the series with A-549, 0.7 ± 0.1 µM; in the series with MCF-7 it was 0.4 ± 0.3 µM.

With `CC(C)c1cccc(C(C)C)c1-n1ccn(-c2c(C(C)C)cccc2C(C)C)[c]1=[Ag][Se]c1ccccc1` [1q, [Ag(IPr)Se(C6H5)]], the IC50 in the series with HT-29 [1] worked out at 1.2 ± 0.3 µM; in the series on A-549 it was 0.8 ± 0.1 µM; in the series on MCF-7, 0.9 ± 0.2 µM.

For `CC(=O)OC[C@H]1O[C@@H]([S-])[C@H](OC(C)=O)[C@@H](OC(C)=O)[C@@H]1OC(C)=O.CCP(CC)CC.[Au+]` [Auranofin, reference compound], the figures for the IC50 in the series on HT-29 [1], with A-549 and with MCF-7 were 4.9 ± 0.5 µM, 3.7 ± 0.4 µM and 1.5 ± 0.2 µM, respectively.

`N.N.O=C([O-])C1(C(=O)[O-])CCC1.[Pt+2]` [Carboplatin, reference compound]: the IC50 was 8 µM in the series with A2780 [3]; 3.5 ± 0.7 µM in [4] (setting [8]); 3 ± 1 µM in series [4] (setting [9]); above 100 µM in series [4] (setting [10]); above 100 µM in series [4] (setting [11]).

With `N.N.[Cl][Pt][Cl]` [Cisplatin, reference compound], the IC50 in the series with HT-29 [1] was 7 ± 0.5 µM; in the series on A-549 it was 3 ± 0.4 µM; with A2780 [5] it was 1 µM; in the series with MCF-7 it was 5.3 ± 0.8 µM.

`O=C1[O][Pt]2([NH][C@@H]3CCCC[C@H]3[NH]2)[O]C1=O` [Oxaliplatin, reference compound]: the IC50 in series [6] (setting [12]) is 1.4 ± 0.9 µM; in series [6] (setting [13]), 4 ± 1 µM; in series [6] (setting [14]), above 100 µM; in [6] (setting [15]) it was above 100 µM; in the series on HT-29 [7] it was 7 µM.

In the case of [Au(BzIPr)Se(C6H5)] [1f], the IC50 in the series with HT-29 [1] is 1.08 ± 0.05 µM; in the series with A-549, 0.32 ± 0.04 µM; in the series on MCF-7 it was 1.9 ± 0.4 µM.

As to [Au(IPr)Se(C6H4CF3)] [2a], the half-inhibitory concentration (IC50) with HT-29 [1] stood at 88 ± 8 µM; in the series with A-549, 55 ± 10 µM; in the series on MCF-7, 48 ± 5 µM.

In the case of [Au(ImPyIPr)Se(C6H5)] [1i], the IC50 with HT-29 [1] was determined as 12.6 ± 0.8 µM; in the series on A-549, 5.97 ± 0.08 µM; with MCF-7 it was 4.3 ± 0.4 µM.

In the case of [Au(MeIMes)Se(C6H5)] [1h], the IC50 in the series on HT-29 [1] came out at 4 ± 1 µM; with A-549, 4 ± 0.5 µM; in the series on MCF-7, 3.4 ± 0.6 µM.

For the compound [Au(MeIPr)Se(C6H5)] [1g], the figures for the half-maximal inhibitory concentration (IC50) in the series with HT-29 [1], with A-549 and in the series on MCF-7 were 2.2 ± 0.5 µM, 1.5 ± 0.3 µM and 2.4 ± 0.5 µM, respectively.

[Au(MonoIPent)Se(C6H5)] [1m]: the IC50 was found to be 0.35 ± 0.05 µM in the series with HT-29 [1]; 0.18 ± 0.05 µM in series [2] (read-out: TrxR inhibition average IC50, recombinant human TrxR, 75 min at 37 °C); 13 ± 9 µM in series [6] (setting [12]); 6 ± 2 µM in series [6] (setting [13]); 3.4 ± 0.5 µM in [6] (setting [14]); 9 ± 5 µM in [6] (setting [15]). The IC50 in the series on A-549 stood at 0.27 ± 0.03 µM; with A2780 [5], 0.4 ± 0.1 µM; in series [4] (setting [8]), 17 ± 8 µM; in series [4] (setting [9]), 4 ± 2 µM; in series [4] (setting [10]), 6 ± 2 µM; in series [4] (setting [11]) it was 7 ± 5 µM. Further, the IC50 with MCF-7 is 0.27 ± 0.04 µM. Moreover, the stability in water entry in “Stability in water” was “No change”. The “brightfield appearance of CRC PDTOs after treatment” value in series [6] (setting [16]) is “visible reductions in organoid size, density, and structural integrity”. Besides, the “brightfield appearance of HGSOC PDTOs after treatment” value in series [4] (setting [16]) is “visible reductions in organoid size, density, and structural integrity”.

For [Au(PPh3)Se(C6H5)] [1o], the values for the IC50 with HT-29 [1], in the series on A-549 and in the series with MCF-7 were 2.8 ± 0.2 µM, 2.9 ± 0.4 µM and 1.7 ± 0.08 µM, respectively.
